AHR activator: activators of human aryl hydrocarbon receptor. activation, % at 5 µM. AHR-responsive luciferase reporter cells, luminescence. actives 2.5% (n = 320,000); in the data active means activation above about 47%;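 further: 0% = vehicle wells and 100% = reference agonist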
Target sequence (P35869 whole entry, looked up): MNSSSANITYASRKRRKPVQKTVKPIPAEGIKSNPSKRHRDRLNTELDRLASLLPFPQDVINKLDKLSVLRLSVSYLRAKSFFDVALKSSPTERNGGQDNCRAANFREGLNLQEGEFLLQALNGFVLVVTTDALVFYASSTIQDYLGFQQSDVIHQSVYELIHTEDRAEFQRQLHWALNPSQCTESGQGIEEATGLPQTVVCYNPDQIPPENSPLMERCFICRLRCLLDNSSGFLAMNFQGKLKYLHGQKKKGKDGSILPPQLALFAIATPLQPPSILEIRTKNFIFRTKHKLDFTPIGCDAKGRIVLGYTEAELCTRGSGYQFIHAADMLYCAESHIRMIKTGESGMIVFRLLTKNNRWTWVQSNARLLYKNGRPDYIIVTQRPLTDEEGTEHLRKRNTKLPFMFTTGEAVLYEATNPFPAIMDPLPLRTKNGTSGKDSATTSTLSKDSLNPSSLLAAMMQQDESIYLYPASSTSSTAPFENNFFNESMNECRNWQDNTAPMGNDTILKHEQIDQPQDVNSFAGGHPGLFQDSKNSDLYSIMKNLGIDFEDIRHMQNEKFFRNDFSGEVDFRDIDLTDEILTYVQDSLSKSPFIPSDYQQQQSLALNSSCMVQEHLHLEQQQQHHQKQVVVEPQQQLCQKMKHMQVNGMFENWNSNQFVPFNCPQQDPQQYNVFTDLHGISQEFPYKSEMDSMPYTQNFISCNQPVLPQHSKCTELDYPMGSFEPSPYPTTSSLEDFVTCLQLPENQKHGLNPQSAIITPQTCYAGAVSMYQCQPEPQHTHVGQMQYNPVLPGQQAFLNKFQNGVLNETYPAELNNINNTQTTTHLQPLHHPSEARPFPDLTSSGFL
STAT3 act-1: STAT3 signaling activation | U3A cells, IL-6 STAT3-luciferase reporter, luminescence; 100% = signal with IL-6 EC80 alone | activation (% of control), % at 5.6 µM | actives 0.91% (n = 190,000) | AID 871;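 active means activation above the screen-wide mean of compound activation plus 3 SD, cut at about 130% in these data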;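 further: 0% = background luminescence of wells with medium and substrate only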
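Test system: human U3A cells carrying STAT3-luciferase construct; control set: IL-6-only wells as 100% reference; timing: compound pre-incubation 1 h before IL-6, then 6 h stimulation at 37 °C; also added: IL-6 stimulus at 33 ng/mL final; evaluation: % activation versus median of IL-6-stimulated wells; detection: reporter luminescence signal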
ABCB6 inh MLPCN: human ABCB6 transporter inhibition. Q9NP58. K562-ABCB6 porphyrin accumulation, flow cytometry, 1 h; stronger effect = lower value. fluorescence ratio to DMSO, % at 10 µM. actives 0.19% (n = 360,000). AID 602162;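 active means fluorescence ratio to DMSO below 75%, the collection mean minus 3 SD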;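 further: signal is porphyrin accumulated inside mitochondria; 100% equals median channel fluorescence of DMSO control wells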
FXN GAA850 act: activators of GAA850 frataxin (FXN) promoter. HEK293 lucGAA850 FXN promoter luciferase reporter, 24 h; percent of 10 µM SAHA response. activation, % at 6 µM. actives 0.56% (n = 360,000);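 active means activation above the average of all compounds screened plus 3 SD, cutoff fixed separately per campaign, cut at about 7.5% in these data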;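 further: 0% = DMSO wells and 100% = 10 µM SAHA wells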
STAT3 act-2: STAT3 activation, confirmation assay; shares compounds with STAT3 act-1; U3A STAT3-luciferase reporter, IL-6 potentiation, luminescence; U3A cells lack STAT1; 100 means same as IL-6 alone; potentiation (% of control), % at 5.7 µM; actives 64% (n = 1,200);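 active means percent activation of the STAT3 luciferase reporter above a set limit taken from the earlier primary screen, cut at about 130% in these data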;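 further: 0% = background signal of medium plus substrate and 100% = median of IL-6 with DMSO wells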
NFkB act STAT3ct: NF-kappaB activation in STAT3 activator counter-screen; activation (% of control), % at 5.7 µM; shares compounds with STAT3 act-1; actives 11% (n = 1,200); human cells, NF-kappaB reporter activation; AID 1309; in the data active means activation above about 120%;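 further: reporter induced by TNF-alpha stimulation; 100% = median of stimulated DMSO wells and 0% = no signal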
STAT1 act: activates STAT1, counter-screen to STAT3 activators | shares compounds with STAT3 act-1 | NIH 3T3 STAT1-luciferase reporter, IFN-gamma, luminescence | activation (% of control), % at 5.7 µM | actives 13% (n = 1,200);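 active means activation above the solvent-only control well mean plus 3 SD, set per screening run, cut at about 120% in these data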;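 further: 100% = IFN-gamma with DMSO median signal so 100% means no change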
Active calls of the source: *; / = no result given. An excerpt weighted towards active compounds, which were near 3.3% of everything screened.

SMILES	AHR activator	STAT3 act-1	ABCB6 inh MLPCN	FXN GAA850 act	STAT3 act-2	NFkB act STAT3ct	STAT1 act
O=c1ccc(C(F)(F)F)cn1Cc1cc(=O)n2cc(Br)ccc2n1	-2.8	97.4	94.0	2.3	/	/	/
COc1ccnc(Nc2ccc(C)c(C)c2)c1C#N	15.5	143.3*	105.0	1.8	105.2	95.2	97.9
Cc1cc(C)nc(SCC(=O)n2c3c(c4ccccc42)CCCC3)n1	24.7	101.0	99.0	0.3	/	/	/
Cc1coc(NC(=O)CSc2nc(-c3ccc(Cl)cc3)cc(C(F)(F)F)c2C#N)n1	41.3	137.7*	117.0	2.1	130.4	104.5	102.6
COCCN(C(=O)CCc1nnc(CCc2c[nH]c3ccccc23)o1)C(C)C	0.9	104.7	97.0	-0.2	/	/	/
COCCNC(=O)C(=O)NNC(=O)c1ccccc1OC	23.7	141.7*	96.0	1.9	136.9*	108.8	103.2
CCOc1ccccc1-c1nnc(SCC(=O)NC2CC3CCC2C3)n1CC (stereo not drawn)	19.8	159.6*	100.0	0.7	168.6*	127.5*	162.4*
Cc1nc(SCc2nc3ccccc3[nH]2)c2oc3ccc(Br)cc3c2n1	38.2	/	96.0	3.6	/	/	/
COc1ccc(-c2nn(-c3ccccc3)cc2/C=N/NC(N)=S)cc1OC	16.8	97.7	102.0	-3.9	/	/	/
COc1cccc(CNC(=O)C2CCN(S(=O)(=O)c3cccs3)CC2)c1	0.7	108.0	98.0	0.9	/	/	/
COc1ccccc1C1c2[nH]c3ccccc3c2CCN1Cc1cnc(C)s1 (stereo not drawn)	/	146.1*	101.0	-0.1	176.3*	105.7	94.8
Cc1c(C)n(O)c2ccc3nonc3c12	6.6	/	94.0	-2.6	/	/	/
Cc1ccc2nc(NC(=S)NC(=O)c3cccs3)sc2c1	22.1	163.3*	104.0	3.3	171.1*	125.8*	132.1*
Cc1ccccc1C(=O)N1CCN(c2ccc(NC(=O)Cc3ccccc3)cc2)CC1	-3.2	/	97.0	-0.8	/	/	/
CCOC(=O)C1CCN(Cc2ccc(O)c(OC)c2)CC1	-0.8	92.3	94.0	3.3	/	/	/
NS(=O)(=O)c1ccc(CCNC(=O)c2cccc(S(=O)(=O)N3CCc4ccccc43)c2)cc1	/	/	90.0	0.6	/	/	/
O=C(O)C1CC=CCC1C(=O)Nc1ccc(S(=O)(=O)N2CCCc3ccccc32)cc1 (stereo not drawn)	7.1	162.0*	93.0	-5.5	146.1*	106.4	106.7
Cc1ccc(/C=N/NC(=O)Cc2c[nH]c3ccccc23)c(C)c1	20.5	141.8*	89.0	1.3	129.6	100.8	90.8
O=c1oc2ccc3ccccc3c2cc1-c1nc2ccccc2o1	41.3	162.6*	101.0	-0.9	132.9*	99.2	95.5
Cc1ccc(-c2nc3cc(C)ccc3o2)cc1	12.0	33.9	101.0	-1.1	/	/	/
O=C1[C@H]2[C@@H](c3ccc(Cl)cc3)N3C(=O)N(c4cccc(F)c4)C(=O)[C@@]3(Cc3ccc(Cl)cc3)[C@H]2C(=O)N1C1CCCCC1	2.1	/	100.0	0.1	/	/	/
Cc1nc2scc(-c3ccco3)c2c(=O)n1/N=C/N(C)C	-0.2	100.4	90.0	1.4	/	/	/
O=C(c1cc2c(s1)CCCC2)N1CCN(S(=O)(=O)c2ccccc2C(F)(F)F)CC1	12.1	138.5*	105.0	2.0	115.8	107.6	102.4
CC(C)(C)c1ccccc1NC(=O)c1c(O)c2cccc3c2n(c1=O)CC3	16.0	149.4*	/	/	144.2*	105.4	98.9
CCCCCCN1C=C/C(=C\C=C(C#N)C#N)c2ccccc21	4.4	98.8	179.0	-0.1	/	/	/
CCc1cc2c(NCCC(=O)O)nc(C)nc2s1	32.7	157.9*	90.0	0.1	140.0*	109.2	100.1
CC(=O)[C@H]1[C@@H]2C(=O)N(c3cccc(Cl)c3)C(=O)[C@@H]2[C@H]2c3ccccc3C=CN21	38.6	126.5	97.0	2.2	/	/	/
O=C(c1ccccc1)N1CCN=C1c1ccccc1	0.1	96.2	100.0	0.3	/	/	/
COc1cccc(-c2cc(C(F)(F)F)c3c(N)c(C#N)sc3n2)c1	55.4*	153.5*	/	/	134.4*	96.8	101.2
Cn1c2ccccc2c2cc(C(=O)NNS(=O)(=O)c3ccc(F)cc3)sc21	76.9*	136.0*	98.0	0.9	126.9	95.8	103.0

Bioassay records as filed in PubChem BioAssay.
